Measured values from ChEMBL document CHEMBL1137518, “Synthesis, biological evaluation and molecular modelling of sulfonohydrazides as selective PI3K p110alpha inhibitors” (Bioorg Med Chem, 2007).

Tested on: not listed separately
Test: Antiproliferative activity against human NZOV9 cells
Format: functional, cell-based
In short: (§1)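 Early-passage human cancer cell lines grown in alpha-modified MEM with insulin, transferrin, selenite and 5% FBS; 1000 cells per well. Drug added in 10-fold concentration steps up to 20 µM; incubated five days under 5% O2, 5% CO2, 90% N2. [3H]thymidine (0.04 µCi/well) added for the last 6 h, incorporation counted. Duplicates per dose; IC50 from exponential least-squares fit.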

Row | SMILES | IC50 [µM]
1 | Cc1ccc([N+](=O)[O-])cc1S(=O)(=O)N(C)/N=C/c1cncc2ccccc12 | 0.5
2 | Cc1ccc([N+](=O)[O-])cc1S(=O)(=O)N(C)/N=C/c1cncn1C | > 20
3 | Cc1ccc([N+](=O)[O-])cc1S(=O)(=O)N(C)/N=C/c1ccnc2ccccc12 | 0.8
4 | Cc1ccc([N+](=O)[O-])cc1S(=O)(=O)N(C)/N=C/c1cnc2ccccc2c1 | 6
5 | Cc1ccc([N+](=O)[O-])cc1S(=O)(=O)N(C)/N=C/c1cnc2n1CCCC2 | 10
6 | Cc1ccc([N+](=O)[O-])cc1S(=O)(=O)N(C)/N=C/c1cncc2cc(Br)ccc12 | 11
7 | Cc1ccc([N+](=O)[O-])cc1S(=O)(=O)N(C)/N=C/c1csc2ccccc12 | > 20
8 | Cc1ccc([N+](=O)[O-])cc1S(=O)(=O)N(C)/N=C/c1cncc2c(Br)cccc12 | 12
9 | Cc1ccc([N+](=O)[O-])cc1S(=O)(=O)N(C)/N=C/c1cnc2ccccn12 | 0.68
10 | Cc1ccc([N+](=O)[O-])cc1S(=O)(=O)N(C)/N=C/c1cn(C)c2ccccc12 | > 20
11 | Cc1ccc([N+](=O)[O-])cc1S(=O)(=O)N(C)/N=C/c1cccc2ccccc12 | > 20
12 | Cc1ccc([N+](=O)[O-])cc1S(=O)(=O)N(C)/N=C/c1cncc2ccc(Br)cc12 | 4.2
13 | Cc1ccc([N+](=O)[O-])cc1S(=O)(=O)N(C)/N=C/c1ncc2ccccn12 | 1.2
14 | Cc1ccc([N+](=O)[O-])cc1S(=O)(=O)N(C)/N=C/c1onc2ccccc12 | 3.3
15 | Cc1ccc([N+](=O)[O-])cc1S(=O)(=O)N(C)/N=C/c1coc2ccccc12 | 8.5

Target: T1, Phosphatidylinositol 4,5-bisphosphate 3-kinase catalytic subunit delta isoform (Homo sapiens, UniProt O00329)
T1 sequence (O00329 whole entry): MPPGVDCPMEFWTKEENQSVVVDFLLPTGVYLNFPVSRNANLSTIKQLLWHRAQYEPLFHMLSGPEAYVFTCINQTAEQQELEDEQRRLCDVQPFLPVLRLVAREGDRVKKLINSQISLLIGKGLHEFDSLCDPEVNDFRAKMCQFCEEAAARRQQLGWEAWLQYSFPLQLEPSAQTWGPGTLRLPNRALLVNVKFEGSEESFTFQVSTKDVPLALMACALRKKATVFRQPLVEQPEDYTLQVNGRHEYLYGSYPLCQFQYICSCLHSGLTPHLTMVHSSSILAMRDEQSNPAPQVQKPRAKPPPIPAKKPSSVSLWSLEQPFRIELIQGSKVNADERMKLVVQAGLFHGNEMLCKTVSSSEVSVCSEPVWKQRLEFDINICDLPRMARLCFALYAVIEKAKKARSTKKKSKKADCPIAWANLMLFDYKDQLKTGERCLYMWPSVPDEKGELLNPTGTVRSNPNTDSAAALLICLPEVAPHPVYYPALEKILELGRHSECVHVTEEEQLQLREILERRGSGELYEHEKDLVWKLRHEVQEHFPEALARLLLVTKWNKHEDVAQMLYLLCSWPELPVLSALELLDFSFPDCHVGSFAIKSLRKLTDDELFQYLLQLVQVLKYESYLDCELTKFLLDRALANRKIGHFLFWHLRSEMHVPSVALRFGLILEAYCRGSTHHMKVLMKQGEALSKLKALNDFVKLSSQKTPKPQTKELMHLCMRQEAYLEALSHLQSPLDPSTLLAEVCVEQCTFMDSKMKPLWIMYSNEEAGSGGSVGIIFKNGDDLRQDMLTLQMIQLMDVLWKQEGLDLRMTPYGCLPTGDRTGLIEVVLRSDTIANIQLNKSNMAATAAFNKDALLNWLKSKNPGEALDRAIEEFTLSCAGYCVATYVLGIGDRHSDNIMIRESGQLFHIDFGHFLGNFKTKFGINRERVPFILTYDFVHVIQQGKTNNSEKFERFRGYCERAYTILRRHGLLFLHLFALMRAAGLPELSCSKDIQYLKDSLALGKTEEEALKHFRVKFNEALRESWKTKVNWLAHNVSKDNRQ
Test: Inhibition of human recombinant p110delta
In short: (§2)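 Recombinant p110/p85 complexes (p110d/p85 commercial; p110a/p85 and p110b/p85 prepared in-house), 0.1 µg enzyme with 10 µg L-α-phosphatidylinositol in Tris-HCl pH 7.4/NaCl/EDTA buffer, 1% DMSO final. 1 h at room temperature, stopped with HCl. Lipids extracted, resolved by TLC, radiolabel quantified. Means of two experiments.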

Row | SMILES | IC50 [µM]
16 | Cc1ccc([N+](=O)[O-])cc1S(=O)(=O)N(C)/N=C/c1cncc2ccccc12 | 3.6
17 | Cc1ccc([N+](=O)[O-])cc1S(=O)(=O)N(C)/N=C/c1cncn1C | > 10
18 | Cc1ccc([N+](=O)[O-])cc1S(=O)(=O)N(C)/N=C/c1ccnc2ccccc12 | > 10
19 | Cc1ccc([N+](=O)[O-])cc1S(=O)(=O)N(C)/N=C/c1cnc2ccccc2c1 | > 10
20 | Cc1ccc([N+](=O)[O-])cc1S(=O)(=O)N(C)/N=C/c1cnc2n1CCCC2 | > 10
21 | Cc1ccc([N+](=O)[O-])cc1S(=O)(=O)N(C)/N=C/c1cncc2cc(Br)ccc12 | > 10
22 | Cc1ccc([N+](=O)[O-])cc1S(=O)(=O)N(C)/N=C/c1csc2ccccc12 | > 10
23 | Cc1ccc([N+](=O)[O-])cc1S(=O)(=O)N(C)/N=C/c1ncn2ccccc12 | > 10
24 | Cc1ccc([N+](=O)[O-])cc1S(=O)(=O)N(C)/N=C/c1cncc2c(Br)cccc12 | > 10
25 | Cc1ccc([N+](=O)[O-])cc1S(=O)(=O)N(C)/N=C/c1cnc2ccccn12 | 5.4
26 | Cc1ccc([N+](=O)[O-])cc1S(=O)(=O)N(C)/N=C/c1cn(C)c2ccccc12 | > 10
27 | Cc1ccc([N+](=O)[O-])cc1S(=O)(=O)N(C)/N=C/c1cccc2ccccc12 | > 10
28 | Cc1ccc([N+](=O)[O-])cc1S(=O)(=O)N(C)/N=C/c1cncc2ccc(Br)cc12 | 9
29 | Cc1ccc([N+](=O)[O-])cc1S(=O)(=O)N(C)/N=C/c1ncc2ccccn12 | > 10
30 | Cc1ccc([N+](=O)[O-])cc1S(=O)(=O)N(C)/N=C/c1onc2ccccc12 | > 10
31 | Cc1ccc([N+](=O)[O-])cc1S(=O)(=O)N(C)/N=C/c1coc2ccccc12 | > 10

Tested on: not listed separately
Test: Antiproliferative activity against human NZB5 cells
Format: functional, cell-based
In short: as §1

Row | SMILES | IC50 [µM]
32 | Cc1ccc([N+](=O)[O-])cc1S(=O)(=O)N(C)/N=C/c1cncc2ccccc12 | 0.89
33 | Cc1ccc([N+](=O)[O-])cc1S(=O)(=O)N(C)/N=C/c1cncn1C | > 20
34 | Cc1ccc([N+](=O)[O-])cc1S(=O)(=O)N(C)/N=C/c1ccnc2ccccc12 | 1.5
35 | Cc1ccc([N+](=O)[O-])cc1S(=O)(=O)N(C)/N=C/c1cnc2ccccc2c1 | 3
36 | Cc1ccc([N+](=O)[O-])cc1S(=O)(=O)N(C)/N=C/c1cnc2n1CCCC2 | 10
37 | Cc1ccc([N+](=O)[O-])cc1S(=O)(=O)N(C)/N=C/c1cncc2cc(Br)ccc12 | 6.6
38 | Cc1ccc([N+](=O)[O-])cc1S(=O)(=O)N(C)/N=C/c1csc2ccccc12 | > 20
39 | Cc1ccc([N+](=O)[O-])cc1S(=O)(=O)N(C)/N=C/c1ncn2ccccc12 | 3.3
40 | Cc1ccc([N+](=O)[O-])cc1S(=O)(=O)N(C)/N=C/c1cncc2c(Br)cccc12 | 5.7
41 | Cc1ccc([N+](=O)[O-])cc1S(=O)(=O)N(C)/N=C/c1cnc2ccccn12 | 0.35
42 | Cc1ccc([N+](=O)[O-])cc1S(=O)(=O)N(C)/N=C/c1cn(C)c2ccccc12 | 15
43 | Cc1ccc([N+](=O)[O-])cc1S(=O)(=O)N(C)/N=C/c1cnc2ccc(Br)cn12 | 0.069
44 | Cc1ccc([N+](=O)[O-])cc1S(=O)(=O)N(C)/N=C/c1cccc2ccccc12 | > 20
45 | Cc1ccc([N+](=O)[O-])cc1S(=O)(=O)N(C)/N=C/c1cncc2ccc(Br)cc12 | 5.1
46 | Cc1ccc([N+](=O)[O-])cc1S(=O)(=O)N(C)/N=C/c1ncc2ccccn12 | 2.1
47 | Cc1ccc([N+](=O)[O-])cc1S(=O)(=O)N(C)/N=C/c1onc2ccccc12 | 3.9
48 | Cc1ccc([N+](=O)[O-])cc1S(=O)(=O)N(C)/N=C/c1coc2ccccc12 | 12

Target: Phosphatidylinositol 4,5-bisphosphate 3-kinase catalytic subunit beta isoform (Homo sapiens, UniProt P42338)
Test: Inhibition of human recombinant p110beta
In short: as §2

Phosphatidylinositol 4,5-bisphosphate 3-kinase catalytic subunit beta isoform, sequence (P42338 whole entry, canonical isoform): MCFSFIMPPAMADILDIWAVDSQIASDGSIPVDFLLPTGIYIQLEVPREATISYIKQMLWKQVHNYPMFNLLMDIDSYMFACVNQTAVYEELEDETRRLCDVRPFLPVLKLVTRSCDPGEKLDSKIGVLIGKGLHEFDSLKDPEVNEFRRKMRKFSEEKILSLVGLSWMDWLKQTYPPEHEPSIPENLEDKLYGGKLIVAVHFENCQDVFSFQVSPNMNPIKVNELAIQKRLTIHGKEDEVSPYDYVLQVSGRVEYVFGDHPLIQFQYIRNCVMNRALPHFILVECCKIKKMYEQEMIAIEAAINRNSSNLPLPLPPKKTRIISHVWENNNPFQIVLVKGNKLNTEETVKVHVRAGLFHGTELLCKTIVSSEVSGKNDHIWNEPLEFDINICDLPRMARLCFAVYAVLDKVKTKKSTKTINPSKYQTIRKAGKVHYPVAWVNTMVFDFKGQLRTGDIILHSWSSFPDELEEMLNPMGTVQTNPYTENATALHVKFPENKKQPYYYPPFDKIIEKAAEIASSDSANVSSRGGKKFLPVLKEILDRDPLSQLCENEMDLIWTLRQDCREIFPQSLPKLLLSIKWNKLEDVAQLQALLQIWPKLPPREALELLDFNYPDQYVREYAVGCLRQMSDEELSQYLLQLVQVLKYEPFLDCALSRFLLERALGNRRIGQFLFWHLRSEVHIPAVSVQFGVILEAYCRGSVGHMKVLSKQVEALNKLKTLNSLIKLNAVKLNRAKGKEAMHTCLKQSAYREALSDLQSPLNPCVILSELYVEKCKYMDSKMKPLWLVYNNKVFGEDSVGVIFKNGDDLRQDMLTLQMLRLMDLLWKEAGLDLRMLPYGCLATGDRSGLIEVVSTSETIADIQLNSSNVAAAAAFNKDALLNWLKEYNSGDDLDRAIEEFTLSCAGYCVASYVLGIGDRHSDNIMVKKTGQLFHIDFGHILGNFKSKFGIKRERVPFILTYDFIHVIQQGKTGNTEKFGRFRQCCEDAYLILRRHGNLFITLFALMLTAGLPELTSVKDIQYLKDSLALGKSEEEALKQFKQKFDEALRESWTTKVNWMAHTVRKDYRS

Row | SMILES | IC50 [µM]
49 | Cc1ccc([N+](=O)[O-])cc1S(=O)(=O)N(C)/N=C/c1cncc2ccccc12 | > 10
50 | Cc1ccc([N+](=O)[O-])cc1S(=O)(=O)N(C)/N=C/c1cncn1C | > 10
51 | Cc1ccc([N+](=O)[O-])cc1S(=O)(=O)N(C)/N=C/c1ccnc2ccccc12 | > 10
52 | Cc1ccc([N+](=O)[O-])cc1S(=O)(=O)N(C)/N=C/c1cnc2ccccc2c1 | > 10
53 | Cc1ccc([N+](=O)[O-])cc1S(=O)(=O)N(C)/N=C/c1cnc2n1CCCC2 | > 10
54 | Cc1ccc([N+](=O)[O-])cc1S(=O)(=O)N(C)/N=C/c1cncc2cc(Br)ccc12 | > 10
55 | Cc1ccc([N+](=O)[O-])cc1S(=O)(=O)N(C)/N=C/c1csc2ccccc12 | > 10
56 | Cc1ccc([N+](=O)[O-])cc1S(=O)(=O)N(C)/N=C/c1ncn2ccccc12 | > 10
57 | Cc1ccc([N+](=O)[O-])cc1S(=O)(=O)N(C)/N=C/c1cncc2c(Br)cccc12 | > 10
58 | Cc1ccc([N+](=O)[O-])cc1S(=O)(=O)N(C)/N=C/c1cnc2ccccn12 | > 10
59 | Cc1ccc([N+](=O)[O-])cc1S(=O)(=O)N(C)/N=C/c1cn(C)c2ccccc12 | > 10
60 | Cc1ccc([N+](=O)[O-])cc1S(=O)(=O)N(C)/N=C/c1cccc2ccccc12 | > 10
61 | Cc1ccc([N+](=O)[O-])cc1S(=O)(=O)N(C)/N=C/c1cncc2ccc(Br)cc12 | > 10
62 | Cc1ccc([N+](=O)[O-])cc1S(=O)(=O)N(C)/N=C/c1ncc2ccccn12 | > 10
63 | Cc1ccc([N+](=O)[O-])cc1S(=O)(=O)N(C)/N=C/c1onc2ccccc12 | > 10
64 | Cc1ccc([N+](=O)[O-])cc1S(=O)(=O)N(C)/N=C/c1coc2ccccc12 | > 10

Target: Phosphatidylinositol 4,5-bisphosphate 3-kinase catalytic subunit alpha isoform (Homo sapiens, UniProt P42336)
Test: Inhibition of human recombinant p110alpha
In short: as §2

Phosphatidylinositol 4,5-bisphosphate 3-kinase catalytic subunit alpha isoform, sequence (P42336 whole entry, canonical isoform): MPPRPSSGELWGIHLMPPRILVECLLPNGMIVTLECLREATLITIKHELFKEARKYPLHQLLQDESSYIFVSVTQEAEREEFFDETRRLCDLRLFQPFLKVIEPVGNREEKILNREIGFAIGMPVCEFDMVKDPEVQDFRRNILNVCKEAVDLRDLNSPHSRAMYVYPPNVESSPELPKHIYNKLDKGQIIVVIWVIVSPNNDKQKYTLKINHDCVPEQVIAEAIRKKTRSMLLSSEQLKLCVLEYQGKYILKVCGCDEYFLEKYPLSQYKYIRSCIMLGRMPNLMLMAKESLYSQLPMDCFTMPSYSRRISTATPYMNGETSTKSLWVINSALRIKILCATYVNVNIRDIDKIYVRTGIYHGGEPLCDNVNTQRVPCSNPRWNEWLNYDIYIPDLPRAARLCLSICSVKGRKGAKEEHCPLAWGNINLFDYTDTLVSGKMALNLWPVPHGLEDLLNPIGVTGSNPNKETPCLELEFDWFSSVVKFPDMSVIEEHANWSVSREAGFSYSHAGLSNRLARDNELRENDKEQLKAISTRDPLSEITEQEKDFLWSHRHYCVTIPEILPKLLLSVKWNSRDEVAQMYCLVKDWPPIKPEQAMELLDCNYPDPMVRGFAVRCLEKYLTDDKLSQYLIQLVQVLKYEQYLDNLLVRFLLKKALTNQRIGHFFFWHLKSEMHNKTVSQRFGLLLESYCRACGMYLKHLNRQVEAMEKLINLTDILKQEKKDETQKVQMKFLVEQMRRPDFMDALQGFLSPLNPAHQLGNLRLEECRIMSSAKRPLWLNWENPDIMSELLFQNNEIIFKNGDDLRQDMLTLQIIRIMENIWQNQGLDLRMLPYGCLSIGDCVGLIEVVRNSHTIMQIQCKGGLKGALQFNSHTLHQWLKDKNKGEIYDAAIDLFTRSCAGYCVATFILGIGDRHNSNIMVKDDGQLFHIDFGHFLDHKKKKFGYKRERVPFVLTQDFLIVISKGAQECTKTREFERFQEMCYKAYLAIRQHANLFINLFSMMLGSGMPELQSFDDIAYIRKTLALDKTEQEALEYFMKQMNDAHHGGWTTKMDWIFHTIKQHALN

Row | SMILES | IC50 [µM]
65 | Cc1ccc([N+](=O)[O-])cc1S(=O)(=O)N(C)/N=C/c1cncc2ccccc12 | 0.8
66 | Cc1ccc([N+](=O)[O-])cc1S(=O)(=O)N(C)/N=C/c1cncn1C | > 10
67 | Cc1ccc([N+](=O)[O-])cc1S(=O)(=O)N(C)/N=C/c1ccnc2ccccc12 | 2.3
68 | Cc1ccc([N+](=O)[O-])cc1S(=O)(=O)N(C)/N=C/c1cnc2ccccc2c1 | > 10
69 | Cc1ccc([N+](=O)[O-])cc1S(=O)(=O)N(C)/N=C/c1cnc2n1CCCC2 | > 10
70 | Cc1ccc([N+](=O)[O-])cc1S(=O)(=O)N(C)/N=C/c1cncc2cc(Br)ccc12 | > 10
71 | Cc1ccc([N+](=O)[O-])cc1S(=O)(=O)N(C)/N=C/c1csc2ccccc12 | > 10
72 | Cc1ccc([N+](=O)[O-])cc1S(=O)(=O)N(C)/N=C/c1ncn2ccccc12 | > 10
73 | Cc1ccc([N+](=O)[O-])cc1S(=O)(=O)N(C)/N=C/c1cncc2c(Br)cccc12 | > 10
74 | Cc1ccc([N+](=O)[O-])cc1S(=O)(=O)N(C)/N=C/c1cnc2ccccn12 | 0.86
75 | Cc1ccc([N+](=O)[O-])cc1S(=O)(=O)N(C)/N=C/c1cn(C)c2ccccc12 | > 10
76 | Cc1ccc([N+](=O)[O-])cc1S(=O)(=O)N(C)/N=C/c1cccc2ccccc12 | > 10
77 | Cc1ccc([N+](=O)[O-])cc1S(=O)(=O)N(C)/N=C/c1cncc2ccc(Br)cc12 | 2.2
78 | Cc1ccc([N+](=O)[O-])cc1S(=O)(=O)N(C)/N=C/c1ncc2ccccn12 | > 10
79 | Cc1ccc([N+](=O)[O-])cc1S(=O)(=O)N(C)/N=C/c1onc2ccccc12 | 5
80 | Cc1ccc([N+](=O)[O-])cc1S(=O)(=O)N(C)/N=C/c1coc2ccccc12 | > 10
